According to article PMC12772459 (The Journal of general physiology, 2025):
Read-outs that look alike come from different tables or passages of the source.

How the values were obtained:
[1] = target: GluN1/2C receptors (Rattus norvegicus, UniProt P35439+Q00961); assay: Two-electrode voltage-clamp recordings of recombinant GluN1/2C receptors; type: cell-based; conditions: for selectivity for GluN1/2A over GluN1/2C: glycine concentration close to respective EC50
[2] = test system: triheteromeric GluN1/2A/2B receptors; type: cell-based, rat; conditions: 100 μM glutamate; for Hill slope nH of inhibition: 1 μM glycine; for IC50: read-out: IC50 (95% CI), […] μM glycine
[3] = target: GluN1/2A-V783L (Rattus norvegicus, UniProt P35439+Q00959, V783L); assay: Two-electrode voltage-clamp recordings, mutant GluN1/2A-V783L; type: cell-based; conditions: 0.5 μM glycine; for Hill slope nH of inhibition: 300 μM glutamate; for decrease of potency compared to wild type GluN1/2A: saturating glutamate
[4] = target: T1, GluN1/2A receptors (Rattus norvegicus, UniProt P35439+Q00959); type: cell-based; conditions: for selectivity for GluN1/2A over GluN1/2B-D receptors: in 1 μM glycine; for IC50: read-out: IC50 (95% CI), […] μM glycine
[5] = target: T1, GluN1/2A receptors; type: cell-based; conditions: global non-linear regression of glycine concentration-response data
[6] = target: GluN1/2A-Y754K (Rattus norvegicus, UniProt P35439+Q00959, Y754K); assay: Two-electrode voltage-clamp recordings, mutant GluN1/2A-Y754K; type: cell-based; conditions: 300 μM glutamate
[7] = target: GluN1/2D receptors (Rattus norvegicus, UniProt P35439+Q62645); assay: Two-electrode voltage-clamp recordings of recombinant GluN1/2D receptors; type: cell-based; conditions: for Hill slope nH of inhibition: 0.1 μM glycine, 100 μM glutamate; for selectivity for GluN1/2A over GluN1/2D: glycine concentration close to respective EC50
[8] = target: GluN1/2A-I755V (Rattus norvegicus, UniProt P35439+Q00959, I755V); assay: Two-electrode voltage-clamp recordings, mutant GluN1/2A-I755V; type: cell-based; conditions: 300 μM glutamate
[9] = target: GluN1/2A-I755V+Y754K (Rattus norvegicus, UniProt P35439+Q00959, I755V/Y754K); assay: Two-electrode voltage-clamp recordings, mutant GluN1/2A-I755V+Y754K; type: cell-based; conditions: 1 μM glycine, 300 μM glutamate
[10] = target: GluN1/2B receptors (Rattus norvegicus, UniProt P35439+Q00960); assay: Two-electrode voltage-clamp recordings of recombinant GluN1/2B receptors; type: cell-based; conditions: for Hill slope nH of inhibition: 0.3 μM glycine, 100 μM glutamate; for selectivity for GluN1/2A over GluN1/2B: glycine concentration close to respective EC50
[11] = target: GluN1/2A-V783F (Rattus norvegicus, UniProt P35439+Q00959, V783F); assay: Two-electrode voltage-clamp recordings, mutant GluN1/2A-V783F; type: cell-based; conditions: 0.5 μM glycine; for Hill slope nH of inhibition: 300 μM glutamate; for decrease of potency compared to wild type GluN1/2A: saturating glutamate
[12] = target: GluN1/2A-I755F (Rattus norvegicus, UniProt P35439+Q00959, I755F); assay: Two-electrode voltage-clamp recordings, mutant GluN1/2A-I755F; type: cell-based
[13] = target: triheteromeric GluN1/2A/2B receptors; conditions: read-out: glycine EC50; previously reported; ref Lotti et al., 2025; cited from earlier work
[14] = ref Volkmann et al., 2016; cited from earlier work
[15] = target: GluN1/2A-M788T (Rattus norvegicus, UniProt P35439+Q00959, M788T); assay: Two-electrode voltage-clamp recordings, mutant GluN1/2A-M788T; type: cell-based
[16] = target: GluN1/2A-V529I (Rattus norvegicus, UniProt P35439+Q00959, V529I); assay: Two-electrode voltage-clamp recordings, mutant GluN1/2A-V529I; type: cell-based
[17] = target: T1, GluN1/2A receptors; conditions: ref Lotti et al., 2025, cited from earlier work; for Kb: read-out: binding affinity KB
[18] = target: GluN1/2A-M788I (Rattus norvegicus, UniProt P35439+Q00959, M788I); assay: Two-electrode voltage-clamp recordings, mutant GluN1/2A-M788I; type: cell-based
[19] = target: GluN1/2A-T797S (Rattus norvegicus, UniProt P35439+Q00959, T797S); assay: Two-electrode voltage-clamp recordings, mutant GluN1/2A-T797S; type: cell-based
[20] = target: GluN1/2A-E789Q (Rattus norvegicus, UniProt P35439+Q00959, E789Q); assay: Two-electrode voltage-clamp recordings, mutant GluN1/2A-E789Q; type: cell-based
[21] = test system: NMDA receptor-mediated EPSCs from CA1 pyramidal neurons; type: cell-based, mouse; conditions: 3 μM compound, baseline vs following NAM application
Summary of the method: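 Hippocampal slices from 3–5-week-old male and female C57BL/6J mice, perfused with aCSF at 32 °C. Whole-cell recordings from CA1 cells with Cs-based internal solution at +40 mV. Schaffer collaterals stimulated every 30 s with 10 μM NBQX and 10 μM gabazine. After 5-min baseline, test compound bath-applied at 3 μM. τW from double-exponential fit of deactivation; ratio paired t-test.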

[22] = read-out: IC50 (95% CI), […] μM glycine
[23] = read-out: IC50 (95% CI), […] μM glycine, 300 μM glutamate
[24] = glycine near EC50, saturating glutamate

GluN1/2A-V783L, sequence (Q00959 23-1464 V783L, other chains not shown): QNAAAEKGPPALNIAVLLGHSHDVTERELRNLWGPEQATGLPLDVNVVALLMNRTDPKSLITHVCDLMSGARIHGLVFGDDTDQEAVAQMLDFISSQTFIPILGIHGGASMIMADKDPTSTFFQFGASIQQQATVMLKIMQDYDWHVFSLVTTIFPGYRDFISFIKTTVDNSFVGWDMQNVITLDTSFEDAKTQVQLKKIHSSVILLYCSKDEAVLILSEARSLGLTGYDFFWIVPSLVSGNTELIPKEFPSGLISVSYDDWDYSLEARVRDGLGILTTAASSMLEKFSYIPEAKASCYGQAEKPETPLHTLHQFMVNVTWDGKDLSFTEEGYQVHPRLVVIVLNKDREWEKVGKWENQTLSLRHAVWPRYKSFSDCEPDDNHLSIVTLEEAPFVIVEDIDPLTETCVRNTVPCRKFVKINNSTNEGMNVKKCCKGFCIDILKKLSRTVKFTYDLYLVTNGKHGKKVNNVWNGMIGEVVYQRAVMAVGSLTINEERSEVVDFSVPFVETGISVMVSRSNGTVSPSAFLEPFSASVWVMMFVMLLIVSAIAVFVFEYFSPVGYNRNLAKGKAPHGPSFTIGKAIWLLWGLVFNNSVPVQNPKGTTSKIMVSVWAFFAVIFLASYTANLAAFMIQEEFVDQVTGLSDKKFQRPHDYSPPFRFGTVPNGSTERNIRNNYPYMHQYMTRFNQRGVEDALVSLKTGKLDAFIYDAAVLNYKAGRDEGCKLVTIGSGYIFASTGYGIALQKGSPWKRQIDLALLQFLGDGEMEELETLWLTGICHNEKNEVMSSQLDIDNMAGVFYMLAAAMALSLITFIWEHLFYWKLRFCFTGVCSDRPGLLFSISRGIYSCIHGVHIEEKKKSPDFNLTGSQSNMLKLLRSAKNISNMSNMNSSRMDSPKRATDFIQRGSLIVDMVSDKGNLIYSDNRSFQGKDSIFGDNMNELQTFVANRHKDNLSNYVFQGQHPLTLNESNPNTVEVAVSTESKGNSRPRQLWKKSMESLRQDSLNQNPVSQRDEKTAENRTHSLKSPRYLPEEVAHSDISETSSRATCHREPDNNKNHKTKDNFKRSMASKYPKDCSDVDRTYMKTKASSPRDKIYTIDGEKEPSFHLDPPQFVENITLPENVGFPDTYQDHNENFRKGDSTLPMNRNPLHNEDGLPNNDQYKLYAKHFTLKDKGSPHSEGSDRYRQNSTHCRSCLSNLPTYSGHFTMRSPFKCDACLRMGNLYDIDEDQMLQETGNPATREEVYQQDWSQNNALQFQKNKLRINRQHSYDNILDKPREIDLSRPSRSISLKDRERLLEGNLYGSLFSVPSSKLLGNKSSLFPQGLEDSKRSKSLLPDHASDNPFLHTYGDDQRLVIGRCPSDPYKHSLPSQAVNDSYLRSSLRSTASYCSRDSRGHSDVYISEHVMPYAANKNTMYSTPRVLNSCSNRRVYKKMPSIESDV
T1 sequence (Q00959 23-1464, other chains not shown): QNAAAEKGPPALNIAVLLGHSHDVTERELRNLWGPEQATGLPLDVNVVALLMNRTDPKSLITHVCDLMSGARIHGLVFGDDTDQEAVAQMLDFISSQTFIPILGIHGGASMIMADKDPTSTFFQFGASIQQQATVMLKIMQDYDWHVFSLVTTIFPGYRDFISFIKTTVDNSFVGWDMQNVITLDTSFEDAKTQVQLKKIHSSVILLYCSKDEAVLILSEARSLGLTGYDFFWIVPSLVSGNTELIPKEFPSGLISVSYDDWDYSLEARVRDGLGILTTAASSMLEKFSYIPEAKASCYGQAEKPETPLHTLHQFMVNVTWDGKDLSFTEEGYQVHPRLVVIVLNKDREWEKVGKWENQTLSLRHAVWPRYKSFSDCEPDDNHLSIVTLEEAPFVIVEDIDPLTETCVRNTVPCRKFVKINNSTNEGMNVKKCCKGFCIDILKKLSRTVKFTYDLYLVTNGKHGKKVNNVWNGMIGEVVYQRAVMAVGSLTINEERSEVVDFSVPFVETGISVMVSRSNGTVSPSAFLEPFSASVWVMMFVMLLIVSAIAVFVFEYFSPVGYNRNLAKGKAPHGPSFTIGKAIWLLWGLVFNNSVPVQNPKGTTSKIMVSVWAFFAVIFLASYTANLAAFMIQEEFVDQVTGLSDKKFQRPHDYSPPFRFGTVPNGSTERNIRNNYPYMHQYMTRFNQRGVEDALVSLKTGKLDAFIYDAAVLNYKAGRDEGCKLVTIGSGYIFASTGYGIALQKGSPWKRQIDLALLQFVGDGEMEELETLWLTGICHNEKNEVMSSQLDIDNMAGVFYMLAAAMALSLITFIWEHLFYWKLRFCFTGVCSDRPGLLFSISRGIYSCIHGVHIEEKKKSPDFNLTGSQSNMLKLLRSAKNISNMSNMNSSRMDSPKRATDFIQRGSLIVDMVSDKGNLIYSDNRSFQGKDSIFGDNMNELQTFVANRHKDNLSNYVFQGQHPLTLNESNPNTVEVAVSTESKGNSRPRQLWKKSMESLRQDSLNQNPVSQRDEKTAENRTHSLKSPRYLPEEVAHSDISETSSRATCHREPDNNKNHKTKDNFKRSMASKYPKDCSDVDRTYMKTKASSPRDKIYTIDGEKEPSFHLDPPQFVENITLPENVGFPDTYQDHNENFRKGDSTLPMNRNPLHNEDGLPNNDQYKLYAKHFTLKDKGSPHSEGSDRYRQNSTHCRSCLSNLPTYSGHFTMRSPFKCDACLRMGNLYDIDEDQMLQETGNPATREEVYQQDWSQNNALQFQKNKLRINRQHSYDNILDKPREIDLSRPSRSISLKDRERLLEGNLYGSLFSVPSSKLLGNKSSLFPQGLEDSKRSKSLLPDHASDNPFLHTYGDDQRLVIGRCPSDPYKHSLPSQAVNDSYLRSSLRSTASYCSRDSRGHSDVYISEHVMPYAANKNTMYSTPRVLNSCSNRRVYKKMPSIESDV
GluN1/2A-E789Q, sequence (Q00959 23-1464 E789Q, other chains not shown): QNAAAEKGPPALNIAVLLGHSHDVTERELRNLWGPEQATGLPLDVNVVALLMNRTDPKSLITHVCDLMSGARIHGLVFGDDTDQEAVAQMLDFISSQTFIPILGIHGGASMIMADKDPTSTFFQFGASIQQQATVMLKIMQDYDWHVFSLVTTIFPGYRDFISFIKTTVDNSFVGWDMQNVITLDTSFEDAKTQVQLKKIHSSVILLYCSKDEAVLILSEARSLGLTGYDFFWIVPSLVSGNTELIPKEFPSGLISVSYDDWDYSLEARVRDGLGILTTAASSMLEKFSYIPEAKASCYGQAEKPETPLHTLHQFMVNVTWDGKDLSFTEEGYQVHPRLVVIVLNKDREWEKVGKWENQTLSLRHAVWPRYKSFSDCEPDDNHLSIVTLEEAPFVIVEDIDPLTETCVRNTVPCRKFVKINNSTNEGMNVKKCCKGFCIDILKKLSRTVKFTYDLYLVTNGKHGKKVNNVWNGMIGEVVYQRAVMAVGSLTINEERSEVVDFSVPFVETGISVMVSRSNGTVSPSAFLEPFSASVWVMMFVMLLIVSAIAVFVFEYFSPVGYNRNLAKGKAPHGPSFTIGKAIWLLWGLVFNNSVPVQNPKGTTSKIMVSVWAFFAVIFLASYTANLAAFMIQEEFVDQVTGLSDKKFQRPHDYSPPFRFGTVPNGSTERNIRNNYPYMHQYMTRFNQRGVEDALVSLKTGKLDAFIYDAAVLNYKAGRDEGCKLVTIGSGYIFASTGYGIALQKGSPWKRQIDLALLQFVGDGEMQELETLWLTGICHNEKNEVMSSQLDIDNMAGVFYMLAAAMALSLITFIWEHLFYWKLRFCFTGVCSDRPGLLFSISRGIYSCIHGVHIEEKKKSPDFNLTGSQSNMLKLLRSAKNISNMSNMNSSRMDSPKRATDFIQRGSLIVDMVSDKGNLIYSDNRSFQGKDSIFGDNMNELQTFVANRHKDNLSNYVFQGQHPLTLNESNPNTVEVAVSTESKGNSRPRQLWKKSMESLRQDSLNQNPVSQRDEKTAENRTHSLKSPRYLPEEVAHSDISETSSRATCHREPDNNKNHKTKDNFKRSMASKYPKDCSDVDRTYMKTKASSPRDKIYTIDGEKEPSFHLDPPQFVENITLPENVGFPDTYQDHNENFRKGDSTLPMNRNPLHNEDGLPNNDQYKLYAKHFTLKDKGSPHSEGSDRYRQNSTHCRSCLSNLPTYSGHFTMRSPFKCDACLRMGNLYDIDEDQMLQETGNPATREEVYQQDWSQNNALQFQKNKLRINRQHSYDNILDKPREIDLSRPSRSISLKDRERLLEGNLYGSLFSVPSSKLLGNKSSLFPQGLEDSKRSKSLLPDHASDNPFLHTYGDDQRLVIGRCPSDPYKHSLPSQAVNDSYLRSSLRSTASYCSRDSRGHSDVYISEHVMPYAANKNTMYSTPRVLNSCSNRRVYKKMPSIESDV

Row | SMILES | selectivity for GluN1/2A over GluN1/2C [1] [fold] | Hill slope nH of inhibition [2] | IC50 [2] [µM] | Hill slope nH of inhibition [3] | decrease of potency compared to wild type GluN1/2A [3] [fold] | Hill slope nH of inhibition ([4]; 1 μM glycine, 100 μM glutamate) | selectivity for GluN1/2A over GluN1/2B-D receptors [4] [fold] | IC50 ([4]; 100 μM glutamate) [µM] | Hill slope nH of inhibition [7] | selectivity for GluN1/2A over GluN1/2D [7] [fold] | Hill slope nH of inhibition [10] | selectivity for GluN1/2A over GluN1/2B [10] [fold] | Hill slope nH of inhibition [11] | decrease of potency compared to wild type GluN1/2A [11] [fold] | Kb [17] [nM] | negative allosteric interaction constant α [17] | further results
1 | O=C(CSc1nnc(NCc2ccccc2)s1)NCC1CCCCC1 [TCN-213] | 16 | 0.9 | 4 | 1.1 | 4.8 | 1.1 | > 50 | 0.83 | 1.5 | 29 | 1.3 | 22 | 1.1 | 2.6 | – | – | Hill slope nH of inhibition ([1]; 0.3 μM glycine, 100 μM glutamate): 1.1; Hill slope nH of inhibition ([4]; 1 μM glycine, 10 μM glutamate): 1.1; Hill slope nH of inhibition ([4]; 30 μM glycine, 300 μM glutamate): 1.3; IC50 ([4]; 10 μM glutamate): 0.96 µM; allosteric constant α [5]: 0.043; Hill slope nH of inhibition ([6]; 1 μM glycine): 1.1; IC50 [6, 22]: 1.2 µM; Hill slope nH of inhibition ([8]; 1 μM glycine): 1.1; IC50 [8, 22]: 1.2 µM; Hill slope nH of inhibition [9]: 1.0; Hill slope nH of inhibition ([12]; 1 μM glycine, 300 μM glutamate): 1.0; reduction of potency compared to wild type GluN1/2A ([12]; glycine EC50 concentration, saturating glutamate): not significantly different; IC50 [12, 23]: 1.1 µM
2 | NCC(=O)O [Glycine] | – | – | – | – | – | – | – | – | – | – | – | – | – | – | – | – | EC50 [13]: 990 nM
3 | O=C(NNC(=O)c1ccc(CNS(=O)(=O)c2ccc(F)c(Cl)c2)cc1)c1ccccc1 [TCN-201] | > 50 | 1.2 | 0.28 | 1.1 | 8.1 | 1.2 | > 50 | 0.1 | 1.9 | 39 | 1.6 | 30 | 1.1 | 1.9 | 42 | 0.0032 | blood-brain barrier penetration [14]: lack blood-brain barrier penetration; Hill slope nH of inhibition ([15]; 0.3 μM glycine, 300 μM glutamate): 1.4; decrease of potency compared to wild type GluN1/2A [15, 24]: no significant effects; IC50 ([15]; read-out: IC50 (95% CI), 0.3 μM glycine, 300 μM glutamate): 140 nM; Hill slope nH of inhibition ([16]; 1 μM glycine, 300 μM glutamate): 1.5; decrease of potency compared to wild type GluN1/2A [16, 24]: 1.5 fold; Hill slope nH of inhibition ([18]; 1 μM glycine, 300 μM glutamate): 1.3; decrease of potency compared to wild type GluN1/2A [18, 24]: no significant effects; IC50 [18, 23]: 0.12 µM; Hill slope nH of inhibition ([19]; 1 μM glycine, 300 μM glutamate): 1.4; decrease of potency compared to wild type GluN1/2A [19, 24]: no significant effects; IC50 [19, 23]: 0.068 µM; Hill slope nH of inhibition ([20]; 1 μM glycine, 300 μM glutamate): 1.3; change of potency compared to wild type GluN1/2A [20, 24]: no significant effects; IC50 [20, 23]: 0.078 µM
4 | Cc1ncc(CNC(=O)c2cnc(CNS(=O)(=O)c3ccc(F)c(Cl)c3)cn2)s1 [MPX-004] | – | – | – | – | – | – | – | – | – | – | – | – | – | – | 9.3 | 0.0018 | effect on EPSC decay times (weighted deactivation time constant τW) [21]: increases EPSC decay times
